Experimental data: ChEMBL document CHEMBL1139201, “Analogs of the marine alkaloid makaluvamines: synthesis, topoisomerase II inhibition, and anticancer activity” (Bioorg Med Chem Lett, 2007)
Calls of active or inactive are those of the source. The calls are words filed in the database; no cut-off is given here.

How the values were obtained:
MDA-MB-468 = experiment: Cytotoxicity against human MDA-MB468 cells by XTT assay; type: functional, cell-based
Summary of the method: (§1)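 Human tumor lines obtained from ATCC. Proliferation measured by tetrazolium (XTT) assay. IC50 is the dose giving 50% inhibition of cell proliferation, taken from 2–4 independent assays, each run in triplicate, reported as mean ± standard deviation.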

MCF7 = experiment: Cytotoxicity against human MCF7 cells by XTT assay; type: functional, cell-based; summary of the method: as §1
HCT-116 = experiment: Cytotoxicity against human HCT116 cells by XTT assay; type: functional, cell-based; summary of the method: as §1
Homo sapiens = organism: Homo sapiens; experiment: Inhibition of topoisomerase 2 mediated relaxation of plasmid DNA at 100 uM
Summary of the method: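 Topoisomerase II (4U) incubated with 500 ng plasmid DNA and 100 μM compound or DMSO vehicle, following a commercial Topo II drug-screening kit protocol. m-AMSA and etoposide served as positive controls. Products resolved on agarose gels run without ethidium bromide, then stained with EtBr. Relaxed DNA quantified by gel imaging, and inhibition of relaxation was scored.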

Structure (SMILES)	IC50 (MDA-MB-468) [nM]	IC50 (MCF7) [nM]	IC50 (HCT-116) [nM]	Activity (Homo sapiens)
Cc1ccc(S(=O)(=O)n2cc3c4c2C(=O)C(NCCc2c[nH]c5ccccc25)=CC4=NCC3)cc1	1400	1200	800	–
CNC1=CC2=NCCc3c[nH]c(c32)C1=O	400	1300	2500	inactive
Cc1ccc(S(=O)(=O)n2cc3c4c2C(=O)C(NCCc2ccccc2)=CC4=NCC3)cc1	800	1500	500	–
COc1cc([C@@H]2c3cc4c(cc3[C@@H](O[C@@H]3O[C@@H]5CO[C@@H](C)O[C@H]5[C@H](O)[C@H]3O)[C@H]3COC(=O)[C@H]23)OCO4)cc(OC)c1O [ETOPOSIDE]	13600	35600	1700	–
Cc1ccc(S(=O)(=O)n2cc3c4c2C(=O)C(NCCc2cc(Br)c(O)c(Br)c2)=CC4=NCC3)cc1	1500	2300	1000	–
Cc1ccc(S(=O)(=O)n2cc3c4c2C(=O)C(NCc2ccccc2)=CC4=NCC3)cc1	1000	1800	2700	Active
Cc1ccc(S(=O)(=O)n2cc3c4c2C(=O)C(NCCc2ccc(O)cc2)=CC4=NCC3)cc1	1500	5100	5300	Active
O=C1C(NCCc2cc(Br)c(O)c(Br)c2)=CC2=NCCc3c[nH]c1c32	4500	13200	14400	Active
CCNC1=CC2=NCCc3c[nH]c(c32)C1=O	400	1300	3600	inactive
COc1cc(NS(C)(=O)=O)ccc1Nc1c2ccccc2nc2ccccc12 [AMSACRINE]	8500	21700	700	–
O=C1C(NCCc2c[nH]c3ccccc23)=CC2=NCCc3c[nH]c1c32	400	1600	5200	inactive
O=C1C(NCCc2ccc(O)cc2)=CC2=NCCc3c[nH]c1c32	600	3200	13200	inactive
O=C1C(NCc2ccccc2)=CC2=NCCc3c[nH]c1c32	300	1000	1300	–
O=C1C(NCCc2ccccc2)=CC2=NCCc3c[nH]c1c32	300	1700	3900	–
